The record followed here is ChEMBL document CHEMBL1122798, “Trypanocidal 1,3-arylene diketone bis(guanylhydrazone)s. Structure-activity relationships among substituted and heterocyclic analogues” (1984).

Holding throughout (type): functional
Test [1] has as its system Mus musculus. Briefly: Compound was tested for Trypanocidal Activity in mice at 15 mg/kg; 4/15.
In test [2] the test system is Mus musculus. Briefly: Compound was tested for Trypanocidal Activity in mice at 25 mg/kg; 10/15.
For test [3], the system named is Mus musculus. Briefly: Compound was tested for Trypanocidal Activity in mice at 10 mg/kg; 0/5.
Test [4] relates to Mus musculus. Briefly: Compound was tested for Trypanocidal Activity in mice at 40 mg/kg; 5/5.
Test [5] concerns Mus musculus. Briefly: Compound was tested for Trypanocidal Activity in mice at 60 mg/kg; 0/5.
The species entered for test [6] is Mus musculus. Briefly: Effective dose against Trypanosoma brucei infection in mice. In short, it runs like this: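 Female Swiss-Webster mice (20–25 g) were infected ip with 5×10^4 T. brucei EATRO 110 organisms in fresh mouse blood diluted with minimum essential medium. Groups of 5 or 10 received a single ip dose in normal saline (solution or milled suspension, 20 μL/g) 6 h post-infection. Deaths within 72 h were scored as toxic. Survivors aparasitemic at 28 days (tail-blood wet films, phase contrast) counted as cures. ED50 was computed by Bliss/Litchfield–Wilcoxon, excluding toxic dosages.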

Test [7] deals with Mus musculus. The test is described as follows: Compound was tested for Trypanocidal Activity in mice at 15 mg/kg; 16/20.
Test [8] deals with Mus musculus. Briefly: Compound was tested for Trypanocidal Activity in mice at 25 mg/kg; 7/10.
The subject of test [9] is Mus musculus. Briefly: Compound was tested for Trypanocidal Activity in mice at 10 mg/kg; 14/20.
Test [10] concerns Mus musculus. The test is described as follows: Compound was tested for Trypanocidal Activity in mice at 40 mg/kg; 1/5.
Test [11] relates to Mus musculus. The test is described as follows: Compound was tested for Trypanocidal Activity in mice at 4 mg/kg; 0/5.
Test [12] relates to Mus musculus. Briefly: Compound was tested for Trypanocidal Activity in mice at 6 mg/kg; 9/20.
In test [13] the test system is Mus musculus. Briefly: Compound was tested for Trypanocidal Activity in mice at 100 mg/kg; 0/5.
The test system of test [14] is Mus musculus. The test is described as follows: Compound was tested for Trypanocidal Activity in mice at 15 mg/kg; 0/5.
Test [15] concerns Mus musculus. The test is described as follows: Compound was tested ffor Trypanocidal Activity in mice at 500 mg/kg; 0/5.
Test [16] concerns Mus musculus. Briefly: Compound was tested for Trypanocidal Activity in mice at 40 mg/kg; 0/5.
Test [17] relates to Mus musculus. Briefly: Compound was tested for Trypanocidal Activity in mice at 15 mg/kg; 19/20.
Test [18] has as its system Mus musculus. The test is described as follows: Compound was tested for Trypanocidal Activity in mice at 2.5 mg/kg; 1/10.
Test [19] deals with Mus musculus. The test is described as follows: Compound was tested for Trypanocidal Activity in mice at 1.5 mg/kg; 0/10.
For test [20], the system named is Mus musculus. The test is described as follows: Compound was tested for Trypanocidal Activity in mice at 25 mg/kg; 18/20.
The subject of test [21] is Mus musculus. The test is described as follows: Compound was tested for Trypanocidal Activity in mice at 10 mg/kg; 20/20.
The subject of test [22] is Mus musculus. Briefly: Compound was tested for Trypanocidal Activity in mice at 40 mg/kg; 10/10.
Test [23] relates to Mus musculus. The test is described as follows: Compound was tested for Trypanocidal Activity in mice at 4 mg/kg; 10/20.
The test system of test [24] is Mus musculus. Briefly: Compound was tested for Trypanocidal Activity in mice at 60 mg/kg; 3/5.
Test [25] has as its system Mus musculus. The test is described as follows: Compound was tested for Trypanocidal Activity in mice at 6 mg/kg; 17/20.
In test [26] the test system is Mus musculus. The test is described as follows: Compound was tested for Trypanocidal Activity in mice at 25 mg/kg; 0/15.
For test [27], the system named is Mus musculus. The test is described as follows: Compound was tested for Trypanocidal Activity in mice at 15 mg/kg; 10/10.
Test [28] relates to Mus musculus. The test is described as follows: Compound was tested for Trypanocidal Activity in mice at 2.5 mg/kg; 21/35.
Test [29] has as its system Mus musculus. Briefly: Compound was tested for Trypanocidal Activity in mice at 1.0 mg/kg; 0/10.
Test [30] has as its system Mus musculus. The test is described as follows: Compound was tested for Trypanocidal Activity in mice at 25 mg/kg; 10/10.
Test [31] concerns Mus musculus. Briefly: Compound was tested for Trypanocidal Activity in mice at 1.5 mg/kg; 2/25.
For test [32], the system named is Mus musculus. Briefly: Compound was tested for Trypanocidal Activity in mice at 4 mg/kg; 20/30.
For test [33], the system named is Mus musculus. The test is described as follows: Compound was tested for Trypanocidal Activity in mice at 6 mg/kg; 26/30.
In test [34] the test system is Mus musculus. Briefly: Compound was tested for Trypanocidal Activity in mice at 40 mg/kg; toxic deaths; 1/5.
For test [35], the system named is Mus musculus. The test is described as follows: Compound was tested for Trypanocidal Activity in mice at 10 mg/kg; 19/20.
For test [36], the system named is Mus musculus. The test is described as follows: Compound was tested for Trypanocidal Activity in mice at 15 mg/kg; 9/10.
The subject of test [37] is Mus musculus. Briefly: Compound was tested for Trypanocidal Activity in mice at 2.5 mg/kg; 15/30.
Test [38] relates to Mus musculus. Briefly: Compound was tested for Trypanocidal Activity in mice at 25 mg/kg; toxic deaths; 8/10.
Test [39] relates to Mus musculus. The test is described as follows: Compound was tested for Trypanocidal Activity in mice at 1.5 mg/kg; 3/30.
In test [40] the test system is Mus musculus. The test is described as follows: Compound was tested for Trypanocidal Activity in mice at 10 mg/kg; 10/10.
In test [41] the test system is Mus musculus. The test is described as follows: Compound was tested for Trypanocidal Activity in mice at 6 mg/kg; 9/10.
The test system of test [42] is Mus musculus. Briefly: Compound was tested for Trypanocidal Activity in mice at 4 mg/kg; 22/30.
Test [43] deals with Mus musculus. The test is described as follows: Compound was tested for Trypanocidal Activity in mice at 15 mg/kg; 11/20.
In test [44] the test system is Mus musculus. The test is described as follows: Compound was tested for Trypanocidal Activity in mice at 25 mg/kg; 4/5.
Test [45] has as its system Mus musculus. Briefly: Compound was tested for Trypanocidal Activity in mice at 10 mg/kg; 1/20.
For test [46], the system named is Mus musculus. Briefly: Compound was tested for Trypanocidal Activity in mice at 6 mg/kg; 0/10.

As for `C/C(=N\NC(=N)N)c1ccc([N+](=O)[O-])c(/C(C)=N/NC(=N)N)c1.Cl`, the Cures/total worked out at 4 in the test on Mus musculus [1]; 10 in the test on Mus musculus [2]; 0 in the test with Mus musculus [3]; 5 with Mus musculus [4]; 0 with Mus musculus [5]. Besides, it took a dose of 20 mg/kg to reach the 50% effect level in the test listed under Mus musculus [6] (ED50).
For the compound `C/C(=N\NC(=N)N)c1cc(O)cc(/C(C)=N/NC(=N)N)c1.Cl`, the Cures/total is 16 in the test with Mus musculus [7]; 7 in the test on Mus musculus [8]; 14 in the test with Mus musculus [9]; 1 with Mus musculus [10]; 0 with Mus musculus [11]; 0 in the test with Mus musculus [5]. Besides, the Cures/total with Mus musculus [12] is given as 9. Further, in the test filed under Mus musculus [6], the 50% effective dose (ED50) – broadly, the dose at which the effect has come halfway, by size or by number of responders – was found to be 7.3 mg/kg.
Consider `C/C(=N\NC(=N)N)c1cc(/C(C)=N/NC(=N)N)c(O)cc1O.Cl`, for which the Cures/total in the test on Mus musculus [13], with Mus musculus [14], in the test on Mus musculus [15] and with Mus musculus [16] was 0 throughout.
Regarding `C/C(=N\NC(=N)N)c1cccc(/C(C)=N/NC(=N)N)n1.Cl`, the Cures/total in the test with Mus musculus [17] came out at 19; in the test with Mus musculus [18] it was 1; in the test with Mus musculus [19] it was 0; with Mus musculus [20], 18; with Mus musculus [13], 0; in the test on Mus musculus [21] it was 20. The Cures/total is given as 10 with Mus musculus [22], 10 in the test on Mus musculus [23], 3 with Mus musculus [24] and 17 in the test on Mus musculus [25]. Further, the 50% effect level in the test filed under Mus musculus [6] (ED50) was put at a dose of 4.1 mg/kg.
In the case of `CCCC/C(=N\NC(=N)N)c1cccc(/C(CCCC)=N/NC(=N)N)c1.Cl`, the Cures/total with Mus musculus [26], in the test on Mus musculus [16] and in the test on Mus musculus [5] was 0 throughout.
Take `C/C(=N\NC(=N)N)c1cc(N)cc(/C(C)=N/NC(=N)N)c1.Cl`: the “Mice cured (number)” value in the test on Mus musculus [27] is recorded as 10. For the same compound, the Cures/total with Mus musculus [28] turned out to be 21; in the test with Mus musculus [29], 0; with Mus musculus [30] it was 10; with Mus musculus [31], 2; in the test with Mus musculus [32], 20; with Mus musculus [5], 0. The Cures/total came out at 26 in the test with Mus musculus [33], 1 in the test on Mus musculus [34] and 19 in the test on Mus musculus [35]. The compound also yielded an ED50 in the test listed under Mus musculus [6] of 2.8 mg/kg.
For the compound `CC(=O)Nc1cc(/C(C)=N/NC(=N)N)cc(/C(C)=N/NC(=N)N)c1.Cl`, the Cures/total in the test with Mus musculus [36] was determined as 9; in the test with Mus musculus [37], 15; in the test on Mus musculus [29], 0; in the test on Mus musculus [38], 8; with Mus musculus [39] it was 3; with Mus musculus [40] it was 10. Moreover, the values for the Cures/total with Mus musculus [16], with Mus musculus [41] and in the test with Mus musculus [42] were 0, 9 and 22, respectively.
For `C/C(=N\NC(=N)N)c1cncc(/C(C)=N/NC(=N)N)c1.Cl`, the Cures/total in the test with Mus musculus [43] is 11; in the test with Mus musculus [44], 4; in the test on Mus musculus [45] it was 1; with Mus musculus [10], 1; in the test on Mus musculus [46], 0.
